According to ChEMBL document CHEMBL1135543, “Alpha(1)-adrenoceptor antagonists. 4. Pharmacophore-based design, synthesis, and biological evaluation of new imidazo-, benzimidazo-, and indoloarylpiperazine derivatives” (J Med Chem, 2002):

Legend:
[1] = biological target: T1, Adrenergic receptor alpha-2 (Rattus norvegicus, UniProt P22086+P19328+P22909); experiment: Binding affinity against Alpha-2 adrenergic receptor by displacing [3H]rauwolscine radioligand in rat cortex membrane; format: cell membranes, Brain
T1 sequence (P22086 whole entry): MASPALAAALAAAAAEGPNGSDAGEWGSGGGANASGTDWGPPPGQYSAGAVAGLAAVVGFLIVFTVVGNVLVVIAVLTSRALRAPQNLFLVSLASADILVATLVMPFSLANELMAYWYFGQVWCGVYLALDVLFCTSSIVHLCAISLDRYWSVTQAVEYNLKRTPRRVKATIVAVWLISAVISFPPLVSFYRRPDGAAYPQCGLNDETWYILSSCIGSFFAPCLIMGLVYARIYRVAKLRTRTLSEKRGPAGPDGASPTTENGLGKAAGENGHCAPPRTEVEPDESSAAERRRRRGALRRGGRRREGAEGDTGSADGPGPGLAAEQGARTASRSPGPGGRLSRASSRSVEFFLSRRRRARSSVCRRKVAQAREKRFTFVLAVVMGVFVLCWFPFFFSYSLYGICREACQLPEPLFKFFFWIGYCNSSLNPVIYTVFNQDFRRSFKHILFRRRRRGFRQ
T1 sequence (P19328 whole entry): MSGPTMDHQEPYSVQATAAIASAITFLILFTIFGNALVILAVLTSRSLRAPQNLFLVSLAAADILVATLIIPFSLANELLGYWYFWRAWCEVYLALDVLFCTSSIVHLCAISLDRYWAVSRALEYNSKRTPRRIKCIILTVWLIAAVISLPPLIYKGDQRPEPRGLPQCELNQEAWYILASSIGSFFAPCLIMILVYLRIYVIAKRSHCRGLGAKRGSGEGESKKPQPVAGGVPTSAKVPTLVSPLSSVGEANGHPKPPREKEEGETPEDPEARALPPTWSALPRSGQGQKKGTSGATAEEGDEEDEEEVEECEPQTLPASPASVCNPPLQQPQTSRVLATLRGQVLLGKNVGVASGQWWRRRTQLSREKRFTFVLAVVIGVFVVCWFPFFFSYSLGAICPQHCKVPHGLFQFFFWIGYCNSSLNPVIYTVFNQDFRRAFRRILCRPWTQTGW
T1 sequence (P22909 whole entry): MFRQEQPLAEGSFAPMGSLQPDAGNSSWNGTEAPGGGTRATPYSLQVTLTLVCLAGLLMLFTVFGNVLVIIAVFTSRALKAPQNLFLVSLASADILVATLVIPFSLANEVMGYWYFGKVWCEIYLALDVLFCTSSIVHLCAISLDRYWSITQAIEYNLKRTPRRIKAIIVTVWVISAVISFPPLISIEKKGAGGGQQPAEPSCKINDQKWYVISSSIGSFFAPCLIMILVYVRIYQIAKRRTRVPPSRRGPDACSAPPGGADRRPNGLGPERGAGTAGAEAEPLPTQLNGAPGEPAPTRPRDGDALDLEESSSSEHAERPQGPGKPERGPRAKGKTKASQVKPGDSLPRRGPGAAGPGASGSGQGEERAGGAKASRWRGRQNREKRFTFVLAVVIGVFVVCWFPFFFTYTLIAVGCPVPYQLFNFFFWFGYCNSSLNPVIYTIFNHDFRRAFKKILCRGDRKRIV

[2] = biological target: T2, 5-hydroxytryptamine receptor 1A (Rattus norvegicus, UniProt P19327); experiment: Binding affinity against 5-hydroxytryptamine 1A receptor by displacing [3H]8-OH-DPAT radioligand in rat cortex membrane; format: cell membranes
T2 sequence (P19327 whole entry): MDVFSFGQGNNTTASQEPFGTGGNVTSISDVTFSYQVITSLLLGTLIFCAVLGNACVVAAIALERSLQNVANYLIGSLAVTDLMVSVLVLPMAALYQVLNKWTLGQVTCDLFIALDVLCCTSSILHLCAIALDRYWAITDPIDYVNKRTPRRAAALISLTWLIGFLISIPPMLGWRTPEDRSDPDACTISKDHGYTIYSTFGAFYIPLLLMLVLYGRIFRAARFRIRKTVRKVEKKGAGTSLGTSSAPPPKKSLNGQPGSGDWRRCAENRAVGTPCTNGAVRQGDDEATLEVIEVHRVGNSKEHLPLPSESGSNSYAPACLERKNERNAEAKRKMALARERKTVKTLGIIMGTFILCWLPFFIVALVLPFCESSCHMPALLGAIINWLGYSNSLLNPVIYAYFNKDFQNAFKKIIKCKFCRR
Procedure, shortened: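 Rat cortex membranes, pre-incubated 10 min at 37 °C to remove endogenous 5-HT, stored at –80 °C, then resuspended in 50 mM Tris-HCl pH 7.4 (0.2–0.3 mg protein). GF/C filtration, scintillation counting.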

[3] = biological target: T3, Adrenergic receptor alpha-1 (Rattus norvegicus, UniProt P15823+P23944+P43140); experiment: Intrinsic activity for displacement of [3H]- prazosin from Alpha-1 adrenergic receptor of rat cerebral cortex membrane in the presence of 1 nM GTP; format: tissue-based
T3 sequence (P15823 whole entry): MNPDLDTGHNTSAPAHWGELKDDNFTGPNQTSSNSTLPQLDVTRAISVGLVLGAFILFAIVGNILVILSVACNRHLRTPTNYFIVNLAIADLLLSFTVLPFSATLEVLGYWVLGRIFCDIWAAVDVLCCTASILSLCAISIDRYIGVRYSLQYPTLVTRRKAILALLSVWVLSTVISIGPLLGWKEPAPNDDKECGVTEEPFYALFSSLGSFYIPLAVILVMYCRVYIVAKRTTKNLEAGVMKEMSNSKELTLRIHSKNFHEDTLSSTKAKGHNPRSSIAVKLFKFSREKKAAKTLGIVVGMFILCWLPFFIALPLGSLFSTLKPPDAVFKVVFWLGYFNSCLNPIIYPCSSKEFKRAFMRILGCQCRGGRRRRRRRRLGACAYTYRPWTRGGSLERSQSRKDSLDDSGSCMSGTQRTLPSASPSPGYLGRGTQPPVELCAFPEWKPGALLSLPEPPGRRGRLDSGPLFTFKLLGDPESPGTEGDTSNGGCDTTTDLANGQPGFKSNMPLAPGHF
T3 sequence (P23944 whole entry): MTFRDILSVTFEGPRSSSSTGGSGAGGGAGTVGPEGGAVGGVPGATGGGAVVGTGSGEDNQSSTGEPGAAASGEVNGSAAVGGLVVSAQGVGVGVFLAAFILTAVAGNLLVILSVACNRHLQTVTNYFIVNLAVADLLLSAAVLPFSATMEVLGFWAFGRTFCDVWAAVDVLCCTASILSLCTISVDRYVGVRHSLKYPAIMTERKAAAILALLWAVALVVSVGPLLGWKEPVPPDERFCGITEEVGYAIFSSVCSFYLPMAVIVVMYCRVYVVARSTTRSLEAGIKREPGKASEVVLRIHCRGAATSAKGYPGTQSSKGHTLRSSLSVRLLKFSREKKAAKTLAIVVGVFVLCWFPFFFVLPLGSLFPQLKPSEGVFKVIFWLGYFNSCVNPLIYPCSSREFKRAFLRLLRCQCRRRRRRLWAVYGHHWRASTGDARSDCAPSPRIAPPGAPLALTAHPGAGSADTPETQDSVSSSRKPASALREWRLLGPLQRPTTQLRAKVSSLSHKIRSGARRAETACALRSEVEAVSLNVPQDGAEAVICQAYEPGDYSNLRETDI
T3 sequence (P43140 whole entry): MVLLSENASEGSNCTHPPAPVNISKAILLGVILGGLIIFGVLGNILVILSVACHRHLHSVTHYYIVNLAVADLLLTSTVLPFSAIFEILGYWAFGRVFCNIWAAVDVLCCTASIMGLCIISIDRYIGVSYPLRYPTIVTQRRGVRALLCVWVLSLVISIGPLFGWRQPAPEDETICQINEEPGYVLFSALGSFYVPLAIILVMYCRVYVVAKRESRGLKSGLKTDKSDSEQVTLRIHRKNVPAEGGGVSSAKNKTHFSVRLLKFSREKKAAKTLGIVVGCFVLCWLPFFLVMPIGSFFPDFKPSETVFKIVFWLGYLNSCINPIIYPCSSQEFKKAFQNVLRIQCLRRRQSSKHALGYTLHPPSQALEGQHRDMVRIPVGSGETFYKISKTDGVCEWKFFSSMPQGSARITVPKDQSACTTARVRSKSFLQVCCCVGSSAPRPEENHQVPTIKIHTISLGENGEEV

[4] = biological target: T3, Adrenergic receptor alpha-1; experiment: Binding affinity against Alpha-1 adrenergic receptor by displacing [3H]prazosin radioligand in rat cortex membrane.; format: cell membranes, Brain
[5] = biological target: T3, Adrenergic receptor alpha-1; experiment: Intrinsic activity for displacement of [3H]- prazosin from Alpha-1 adrenergic receptor of rat cerebral cortex membrane in the absence of 1 nM GTP; format: tissue-based

- Ki [1]: 0.0245 µM
- Ki [2]: 0.123 µM
- Ki [3]: 0.00833 µM
- Ki [4]: 0.0046 µM
- Ki [5]: 0.0049 µM
Compound: O=c1ccc(-n2ccnc2)nn1CCCCCCCN1CCN(c2ccccc2Cl)CC1
